Active and inactive are the calls of the source. The calls are words filed in the database; no cut-off is given here.
Legend:
[1] = tested on: DU-145; experiment: Induction of apoptosis in human DU145 cells assessed as early apoptotic cells level at 10 uM incubated for 24 hrs by annexin-V and propidium iodide staining based flow cytometry (reference value: 2.06%); assay type: functional
[2] = tested on: DU-145; experiment: Induction of apoptosis in human DU145 cells assessed as late apoptotic cells level at 10 uM incubated for 24 hrs by annexin-V and propidium iodide staining based flow cytometry (reference value: 2.96%); assay type: functional
[3] = tested on: DU-145; experiment: Induction of apoptosis in human DU145 cells assessed as necrotic cells level at 10 uM incubated for 24 hrs by annexin-V and propidium iodide staining based flow cytometry (reference value: 1.33%); assay type: functional
[4] = tested on: DU-145; experiment: Induction of apoptosis in human DU145 cells assessed as viable cells level at 15 uM incubated for 24 hrs by annexin-V and propidium iodide staining based flow cytometry (reference value: 93.65%); assay type: functional
[5] = tested on: DU-145; experiment: Induction of apoptosis in human DU145 cells assessed as early apoptotic cells level at 15 uM incubated for 24 hrs by annexin-V and propidium iodide staining based flow cytometry (reference value: 2.06%); assay type: functional
[6] = tested on: DU-145; experiment: Induction of apoptosis in human DU145 cells assessed as late apoptotic cells level at 15 uM incubated for 24 hrs by annexin-V and propidium iodide staining based flow cytometry (reference value: 2.96%); assay type: functional
[7] = tested on: DU-145; experiment: Induction of apoptosis in human DU145 cells assessed as necrotic cells level at 15 uM incubated for 24 hrs by annexin-V and propidium iodide staining based flow cytometry (reference value: 1.33%); assay type: functional
[8] = tested on: DU-145; experiment: Increase in Bax protein expression in human DU145 cells at 5 to 15 uM incubated for 24 hrs by Western blotting method; assay type: functional, cell-based
Procedure, shortened: (§1)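 DU-145 cells were exposed for 24 h and lysed in RIPA buffer. Protein was quantified by Bradford, and equal amounts were run on SDS-PAGE, transferred to PVDF and immunoblotted, with chemiluminescent detection. Bax/Bcl-2 ratio was taken from 3 densitometric scans as mean SE versus control.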

[9] = Reduction in Bcl-2 protein expression in human DU145 cells at 5 to 15 uM incubated for 24 hrs by Western blotting method; assay type: functional, cell-based; details: DU-145
[10] = tested on: DU-145; experiment: Increase in Bax/Bcl-2 expression ratio in human DU145 cells at 15 uM incubated for 24 hrs by Western blotting method; assay type: functional, cell-based; procedure, shortened: as §1
[11] = tested on: DU-145; experiment: Induction of mitochondrial membrane potential loss in human DU145 cells assessed as increase in JC1 dye monomer green fluorescence at 5 uM incubated for 24 hrs by JC1 dye based flow cytometry (reference value: 2.81%); assay type: functional
[12] = tested on: DU-145; experiment: Induction of mitochondrial membrane potential loss in human DU145 cells assessed as increase in JC1 dye monomer green fluorescence at 10 uM incubated for 24 hrs by JC1 dye based flow cytometry (reference value: 2.81%); assay type: functional
[13] = tested on: DU-145; experiment: Induction of mitochondrial membrane potential loss in human DU145 cells assessed as increase in JC1 dye monomer green fluorescence at 15 uM incubated for 24 hrs by JC1 dye based flow cytometry (reference value: 2.81%); assay type: functional
[14] = tested on: DU-145; experiment: Induction of mitochondrial membrane potential loss in human DU145 cells assessed as increase in JC1 dye monomer green fluorescence incubated for 24 hrs by JC1 dye based flow cytometry; assay type: functional, cell-based
[15] = tested on: DU-145; experiment: Inhibition of AKT Ser473 phosphorylation in human DU145 cells at 15 uM incubated for 24 hrs by Western blotting method; assay type: cell-based
Procedure, shortened: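 After 24 h treatment, cells were washed in ice-cold PBS and lysed in RIPA buffer. Protein was measured by Bradford, equal amounts run on SDS-PAGE and transferred to PVDF. Blots were probed for p-Akt (Ser473) and total Akt, then 1 h with 1:5000 HRP anti-mouse IgG, with chemiluminescent detection. Densitometry was quantified against untreated control.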

[16] = tested on: DU-145; experiment: Potency index, ratio of IC50 for miltefosine to IC50 for test compound against human DU145 cells by MTT assay; assay type: functional
[17] = tested on: MDA-MB-231; experiment: Antiproliferative activity against human MDA-MB-231 cells assessed as inhibition of cell proliferation incubated for 18 hrs followed by MTT addition for 4 hrs by MTT assay; assay type: functional, cell-based
Procedure, shortened: (§2)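 MTT assay. Cells were grown in DMEM with 10% FBS at 37 °C, 5% CO2, 90% relative humidity. 1 × 10⁴ cells per well were seeded and held 24 h, then exposed to compounds diluted in culture medium for 18 h. MTT (5 mg/mL stock) was added for a further 4 h.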

[18] = tested on: MCF7; experiment: Antiproliferative activity against human MCF7 cells assessed as inhibition of cell proliferation incubated for 18 hrs followed by MTT addition for 4 hrs by MTT assay; assay type: functional, cell-based; procedure, shortened: as §2
[19] = tested on: HEK293; experiment: Antiproliferative activity against HEK293 cells assessed as inhibition of cell proliferation incubated for 18 hrs followed by MTT addition for 4 hrs by MTT assay; assay type: cell-based; details: Homo sapiens; procedure, shortened: as §2
[20] = Antiproliferative activity against human PC3 cells assessed as inhibition of cell proliferation incubated for 18 hrs followed by MTT addition for 4 hrs by MTT assay; assay type: functional, cell-based; details: PC-3; procedure, shortened: as §2
[21] = Antiproliferative activity against human DU145 cells assessed as inhibition of cell proliferation incubated for 18 hrs followed by MTT addition for 4 hrs by MTT assay; assay type: functional, cell-based; details: DU-145; procedure, shortened: as §2
[22] = tested on: DU-145; experiment: Induction of cell cycle arrest in human DU145 cells assessed as accumulation at G0/G1 phase at 5 uM incubated for 24 hrs by propidium iodide staining based FACS assay (reference value: 53.66%); assay type: functional
[23] = tested on: DU-145; experiment: Induction of cell cycle arrest in human DU145 cells assessed as accumulation at S phase at 5 uM incubated for 24 hrs by propidium iodide staining based FACS assay (reference value: 39.44%); assay type: functional
[24] = tested on: DU-145; experiment: Induction of cell cycle arrest in human DU145 cells assessed as accumulation at G2/M phase at 5 uM incubated for 24 hrs by propidium iodide staining based FACS assay (reference value: 6.90%); assay type: functional
[25] = tested on: DU-145; experiment: Induction of cell cycle arrest in human DU145 cells assessed as accumulation at G0/G1 phase at 10 uM incubated for 24 hrs by propidium iodide staining based FACS assay (reference value: 53.66%); assay type: functional
[26] = tested on: DU-145; experiment: Induction of cell cycle arrest in human DU145 cells assessed as accumulation at S phase at 10 uM incubated for 24 hrs by propidium iodide staining based FACS assay (reference value: 39.44%); assay type: functional
[27] = tested on: DU-145; experiment: Induction of cell cycle arrest in human DU145 cells assessed as accumulation at G2/M phase at 10 uM incubated for 24 hrs by propidium iodide staining based FACS assay (reference value: 6.90%); assay type: functional
[28] = tested on: DU-145; experiment: Induction of cell cycle arrest in human DU145 cells assessed as accumulation at G0/G1 phase at 15 uM incubated for 24 hrs by propidium iodide staining based FACS assay (reference value: 53.66%); assay type: functional
[29] = tested on: DU-145; experiment: Induction of cell cycle arrest in human DU145 cells assessed as accumulation at S phase at 15 uM incubated for 24 hrs by propidium iodide staining based FACS assay (reference value: 39.44%); assay type: functional
[30] = tested on: DU-145; experiment: Induction of cell cycle arrest in human DU145 cells assessed as accumulation at G2/M phase at 15 uM incubated for 24 hrs by propidium iodide staining based FACS assay (reference value: 6.90%); assay type: functional
[31] = tested on: DU-145; experiment: Induction of apoptosis in human DU145 cells assessed as viable cells level at 5 uM incubated for 24 hrs by annexin-V and propidium iodide staining based flow cytometry (reference value: 93.65%); assay type: functional
[32] = tested on: DU-145; experiment: Induction of apoptosis in human DU145 cells assessed as early apoptotic cells level at 5 uM incubated for 24 hrs by annexin-V and propidium iodide staining based flow cytometry (reference value: 2.06%); assay type: functional
[33] = tested on: DU-145; experiment: Induction of apoptosis in human DU145 cells assessed as late apoptotic cells level at 5 uM incubated for 24 hrs by annexin-V and propidium iodide staining based flow cytometry (reference value: 2.96%); assay type: functional
[34] = tested on: DU-145; experiment: Induction of apoptosis in human DU145 cells assessed as necrotic cells level at 5 uM incubated for 24 hrs by annexin-V and propidium iodide staining based flow cytometry (reference value: 1.33%); assay type: functional
[35] = tested on: DU-145; experiment: Induction of apoptosis in human DU145 cells assessed as viable cells level at 10 uM incubated for 24 hrs by annexin-V and propidium iodide staining based flow cytometry (reference value: 93.65%); assay type: functional
[36] = tested on: MCF7; experiment: Induction of mitochondrial membrane potential loss in human MCF7 cells assessed as increase in JC1 dye monomer green fluorescence incubated for 24 hrs by JC1 dye based flow cytometry (reference value: 1.78%); assay type: functional
[37] = tested on: MCF7; experiment: Induction of cell cycle arrest in human MCF7 cells assessed as accumulation at G0/G1 phase incubated for 24 hrs by propidium iodide staining based FACS assay (reference value: 53.32%); assay type: functional
[38] = tested on: MCF7; experiment: Induction of cell cycle arrest in human MCF7 cells assessed as accumulation at S phase incubated for 24 hrs by propidium iodide staining based FACS assay (reference value: 45.21%); assay type: functional
[39] = tested on: MCF7; experiment: Induction of cell cycle arrest in human MCF7 cells assessed as accumulation at G2/M phase incubated for 24 hrs by propidium iodide staining based FACS assay (reference value: 1.47%); assay type: functional
[40] = tested on: MCF7; experiment: Induction of cell cycle arrest in human MCF7 cells assessed as accumulation at sub-diploid phase incubated for 24 hrs by propidium iodide staining based FACS assay (reference value: 7.26%); assay type: functional
[41] = tested on: MCF7; experiment: Induction of apoptosis in human MCF7 cells assessed as viable cells level incubated for 24 hrs by annexin-V and propidium iodide staining based flow cytometry (reference value: 89.58%); assay type: functional
[42] = tested on: MCF7; experiment: Induction of apoptosis in human MCF7 cells assessed as early apoptotic cells level incubated for 24 hrs by annexin-V and propidium iodide staining based flow cytometry (reference value: 6.42%); assay type: functional
[43] = tested on: MCF7; experiment: Induction of apoptosis in human MCF7 cells assessed as late apoptotic cells level incubated for 24 hrs by annexin-V and propidium iodide staining based flow cytometry (reference value: 1.85%); assay type: functional
[44] = tested on: MCF7; experiment: Induction of apoptosis in human MCF7 cells assessed as necrotic cells level incubated for 24 hrs by annexin-V and propidium iodide staining based flow cytometry (reference value: 2.15%); assay type: functional

With CCCCCCCCCCCCCCCCOP(=O)(O)OCCSC(=S)N1CCCCC1 the Activity [1] was 11.06%, the Activity [2] was 4.52% and the Activity [3] was 1.4%. The Activity [4] was 78.81%, the Activity [5] was 12.65% and the Activity [6] was 6.33%. For the same compound, the Activity [7] was 2.21%, the Activity [8] was “Active” and the Activity [9] was “Active”. For the same compound, the Activity [10] was “Active”, the Activity [11] was 3.68% and the Activity [12] was 30.84%. The Activity [13] was 9.29%, the Activity [14] was “Dose-dependent effect” and the inhibition [15] was “Active”. The “Ratio IC50” value [16] was 2, the IC50 [17] was 100 µM and the IC50 [18] was 29 µM. It also gave an IC50 [19] of over 100 µM, an IC50 [20] of 34.3 µM and an IC50 [21] of 14.7 µM. It also gave an Activity [22] of 59.09%, an Activity [23] of 35.26% and an Activity [24] of 5.65%. The Activity [25] was 61.15%, the Activity [26] was 32.94% and the Activity [27] was 5.92%. For the same compound, the Activity [28] was 67.13%, the Activity [29] was 27.27% and the Activity [30] was 5.6%. It also gave an Activity [31] of 86.45%, an Activity [32] of 9% and an Activity [33] of 2.91%. For the same compound, the Activity [34] was 1.64% and the Activity [35] was 83.02%.

CCCCCCCCCCCCCCCCOP(=O)([O-])OCC[N+](C)(C)C [MILTEFOSINE] gave an Activity [36] of 50.05%, an IC50 [17] of 2.08 µM and an IC50 [18] of 34.7 µM. For the same compound, the IC50 [20] was 19.9 µM, the IC50 [21] was 25.8 µM and the Activity [37] was 64.8%. The Activity [38] was 33.07%, the Activity [39] was 2.14% and the Activity [40] was 3.48%. It also gave an Activity [41] of 43.6%, an Activity [42] of 44.84% and an Activity [43] of 9.43%. It also gave an Activity [44] of 2.15%.
